Source: ChEMBL document CHEMBL2396601, “Synthesis and antiprotozoal activity of dicationic m-terphenyl and 1,3-dipyridylbenzene derivatives” (J Med Chem, 2013)
Active and inactive are the calls of the source. The calls are words filed in the database; no cut-off is given here.

Key:
[1] = Selectivity index, ratio of IC50 for rat L6 cells to IC50 for Trypanosoma brucei rhodesiense STIB900; format: toxicity, cell-based; conditions: for selectivity ratio: L6 cells, read-out: Ratio IC50
Method in brief: (§1)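 Selectivity index is IC50 against L6 rat myoblast cells divided by IC50 against the named parasite.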

[2] = tested on: Trypanosoma brucei rhodesiense; experiment: Antiprotozoal activity against Trypanosoma brucei rhodesiense STIB900 after 72 hrs by Alamar Blue assay; format: functional, organism-based; conditions: Trypanosoma brucei, STIB900, 72 h
Method in brief: (§2)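 Uses T. b. rhodesiense STIB900, T. cruzi Tulahuen C2C4 LacZ intracellular amastigotes, or L6 rat myoblasts depending on line.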

[3] = tested on: Trypanosoma cruzi; experiment: Antiprotozoal activity against intracellular amastigote form of Trypanosoma cruzi Tulahuen C2C4 expressing LacZ infected in rat L6 cells after 48 hrs; format: functional, organism-based; conditions: Tulahuen C2C4, L6, 48 h; method in brief: as §2
[4] = tested on: Trypanosoma brucei rhodesiense; experiment: Antiprotozoal activity against Trypanosoma brucei rhodesiense STIB900 infected in NMRI mouse assessed as host mean survival days at 5 mg/kg, ip qd for 4 days; format: functional; conditions: route intraperitoneal
Method in brief: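 Acute-stage HAT mouse model infected with STIB900. Cure means survival to 60 days after infection with no parasitemia relapse. Mean survival days are counted from infection and use every mouse: relapsed mice, plus cured mice entered as >60 days.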

[5] = tested on: L6; experiment: Cytotoxicity against rat L6 cells after 72 hrs by Alamar Blue assay; format: cell-based; conditions: L6, 72 h; method in brief: as §2
[6] = Selectivity index, ratio of IC50 for rat L6 cells to IC50 for Plasmodium falciparum K1; format: toxicity, cell-based; conditions: for selectivity ratio: L6 cells, read-out: Ratio IC50; method in brief: as §1
[7] = tested on: Plasmodium falciparum; experiment: Antiprotozoal activity against chloroquine-resistant Plasmodium falciparum K1 after 48 hrs by [3H]-hypoxanthine incorporation assay; format: functional, organism-based; conditions: Plasmodium falciparum, K1
[8] = tested on: Trypanosoma brucei rhodesiense; experiment: Antiprotozoal activity against Trypanosoma brucei rhodesiense STIB900 infected in NMRI mouse assessed as reduction of parasitemia relapse at 5 mg/kg, ip qd for 4 days; format: functional, organism-based; design: dose 5 mg/kg
Method in brief: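 Mouse model of acute (early) stage HAT with T. b. rhodesiense STIB900, groups of 4 mice. Amidines dosed intraperitoneally, 4 daily doses of 5 mg/kg or single doses; prodrugs dosed orally, 4 daily doses of 25 mg/kg. Cure means survival to 60 days after infection with no parasitemia relapse. Mean survival days counts all mice, with cured mice scored as >60 days.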

[9] = Selectivity index, ratio of IC50 for rat L6 cells to IC50 for Trypanosoma cruzi Tulahuen C2C4; format: toxicity, cell-based; conditions: read-out: Ratio IC50; method in brief: as §1
[10] = tested on: Leishmania amazonensis; experiment: Antiprotozoal activity against intracellular amastigote form of Leishmania amazonensis infected in CD1 mouse macrophages after 72 hrs by […]; format: functional, organism-based

Structure (SMILES)	Ratio IC50 ([1]; l6)	IC50 [2]	IC50 [3]	MSD [4]	IC50 [5]	Ratio IC50 ([6]; l6)	IC50 [7]	selectivity ratio [1]	Activity [8]	selectivity ratio [6]	selectivity ratio [9]	IC50 [10]
CC(=O)O.N=C(N)c1ccc(-c2cccc(-c3ccc(C(=N)N)cn3)c2)nc1	> 6856	22 nM	> 150000 nM	>60 days	> 150000 nM	> 3339	45 nM	–	–	–	–	–
N=C(N)c1ccc(-c2ccc(-c3ccc(C(=N)N)cc3)o2)cc1 [FURAMIDINE]	–	3 nM	23300 nM	>46 days	–	–	14 nM	–	–	–	–	–
N=C(N)c1ccc(OCCCCCOc2ccc(C(=N)N)cc2)cc1 [PENTAMIDINE]	–	–	–	>38 days	–	–	–	–	–	–	–	–
Cl.Cl.N=C(N)c1ccc(-c2cc(N)cc(-c3ccc(C(=N)N)cc3)c2)cc1	–	4 nM	149000 nM	>35 days	> 150000 nM	–	136 nM	> 39800	inactive	> 1100	> 1	–
CC1(C)CN=C(c2ccc(-c3cccc(-c4ccc(C5=NCC(C)(C)CN5)cc4)c3)cc2)NC1	–	140 nM	151000 nM	–	122000 nM	–	2 nM	871	–	49300	< 1	–
C[C@@H]1[C@H](O)[C@@H](C)/C=C/C=C/C=C/C=C/C=C/C=C/C=C/[C@H](O[C@@H]2O[C@H](C)[C@@H](O)[C@H](N)[C@@H]2O)C[C@@H]2O[C@](O)(C[C@@H](O)C[C@@H](O)[C@H](O)CC[C@@H](O)C[C@@H](O)CC(=O)O[C@H]1C)C[C@H](O)[C@H]2C(=O)O [AMPHOTERICIN B]	–	–	–	–	–	–	–	–	–	–	–	124 nM
O=C(Cn1ccnc1[N+](=O)[O-])NCc1ccccc1 [BENZNIDAZOLE]	–	–	1300 nM	–	> 150000 nM	–	–	–	–	–	115	–
c1cc(C2=NCCN2)cc(-c2cccc(-c3cccc(C4=NCCN4)c3)c2)c1	–	1600 nM	20400 nM	–	31700 nM	–	619 nM	20	–	51	2	–
C[C@@H]1CC[C@H]2[C@@H](C)C(=O)O[C@@H]3O[C@@]4(C)CC[C@@H]1[C@]32OO4 [ARTEMISININ]	–	–	–	–	150000 nM	–	4 nM	–	–	34900	–	–
Cl.Cl.N=C(N)c1cccc(-c2cccc(-c3cccc(C(=N)N)c3)c2)c1	–	55 nM	35000 nM	18.5 days	125000 nM	–	38 nM	2270	inactive	3320	4	–
Cl.Cl.Cl.N=C(N)c1ccc(-c2cc(Cl)cc(-c3ccc(C(=N)N)cc3)c2)cc1	–	31 nM	65500 nM	15.25 days	21900 nM	–	39 nM	700	inactive	561	< 1	–
Cl.Cl.N=C(N)c1ccc(-c2cc(-c3ccc(C(=N)N)cc3)cc([N+](=O)[O-])c2)cc1	–	20 nM	57200 nM	20 days	> 150000 nM	–	18 nM	> 7480	inactive	> 8380	> 2	–
CC(C)NC(=N)c1cccc(-c2cccc(-c3cccc(C(=N)NC(C)C)c3)c2)c1	–	617 nM	141000 nM	–	> 150000 nM	–	31 nM	> 243	–	> 4190	> 1	–
N=C(N)c1cccc(-c2cc(Cl)cc(-c3cccc(C(=N)N)c3)c2)c1	–	44 nM	50200 nM	–	30900 nM	–	33 nM	709	–	944	< 1	–
Cl.Cl.N=C(N)c1ccc(-c2cccc(-c3cccc(C(=N)N)c3)c2)cc1	–	52 nM	27100 nM	34.75 days	28500 nM	–	15 nM	544	inactive	1950	1	–
N=C(N)c1ccc(-c2cc(Cl)cc(-c3cccc(C(=N)N)c3)c2)cc1	–	97 nM	46600 nM	–	12700 nM	–	10 nM	130	–	1250	< 1	–
N=C(N)c1ccnc(-c2cccc(-c3cc(C(=N)N)ccn3)c2)c1	–	1170 nM	> 150000 nM	–	> 150000 nM	–	77 nM	> 128	–	> 1940	–	–
CC1(C)CN=C(c2ccc(-c3cc(-c4ccc(C5=NCC(C)(C)CN5)cc4)cc([N+](=O)[O-])c3)cc2)NC1	–	692 nM	> 150000 nM	–	> 150000 nM	–	3 nM	> 217	–	> 46800	–	–
N=C(N)c1cncc(-c2cccc(-c3cncc(C(=N)N)c3)c2)c1	–	527 nM	> 150000 nM	–	> 150000 nM	–	58 nM	> 285	–	> 2580	–	–
COc1cc(-c2ccc(C(=N)N)cc2)cc(-c2ccc(C(=N)N)cc2)c1.Cl.Cl	–	5 nM	59100 nM	>38 days	33000 nM	–	48 nM	7270	–	693	< 1	–
CCN(CC)CCCC(C)Nc1ccnc2cc(Cl)ccc12 (stereo not given) [CHLOROQUINE]	–	–	–	–	76500 nM	–	–	–	–	–	–	–
Nc1nc(N)nc(Nc2ccc([As]3SCC(CO)S3)cc2)n1 (stereo not given) [MELARSOPROL]	–	–	–	>60 days	–	–	–	–	Active	–	–	–
COc1cc(-c2cccc(C(=N)N)c2)cc(-c2cccc(C(=N)N)c2)c1.Cl.Cl	–	29 nM	55900 nM	10 days	137000 nM	–	28 nM	4700	inactive	4960	2	–
CC(C)NC(=N)c1ccc(-c2cccc(-c3ccc(C(=N)NC(C)C)cc3)c2)cc1.Cl.Cl	–	47 nM	> 150000 nM	13.5 days	102000 nM	–	16 nM	2160	inactive	6580	< 1	–
CC1(C)CN=C(c2cccc(-c3cccc(-c4cccc(C5=NCC(C)(C)CN5)c4)c3)c2)NC1	–	809 nM	45400 nM	–	56600 nM	–	6 nM	70	–	9500	1	–
Cl.Cl.N=C(N)c1ccc(-c2cc(O)cc(-c3ccc(C(=N)N)cc3)c2)cc1	–	4 nM	> 150000 nM	>41.25 days	> 150000 nM	–	38 nM	> 37500	–	> 3950	< 1	–
Cl.Cl.c1cc(-c2ccc(C3=NCCN3)cc2)cc(-c2ccc(C3=NCCN3)cc2)c1	–	68 nM	18900 nM	9.25 days	2550 nM	–	73 nM	37	inactive	35	< 1	–
